CHO parental Ca = ATP-evoked calcium signal inhibitors, parental CHO, primary screen, counter-screen for OX1R antagonist project, cell-based, fluorescence, Fluo-8 calcium dye. hit rate 0.63% among 330,000. parental CHO-K1, ATP-induced calcium, Fluo-8 fluorescence. inhibition, % at 5.6 µM;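 active = inhibition above that plate's mean sample inhibition plus 3 SD, cut at about 26% in these data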;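 note: 0% = ATP-challenged DMSO wells and 100% = DMSO wells without ATP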
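material = parental CHO cells | also added = ATP as calcium-mobilizing challenge | dosing = single point at 5.6 µM | detection = intracellular calcium via Fluo-8 no-wash fluorescent dye | read-out = % inhibition | benchmarks = low control ATP plus DMSO, high control DMSO only | repeats = one well per compound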
TAAR1 antag = human TAAR1 antagonists, primary screen, Fluo-8 calcium fluorescence, CHO RD-HGA16 cells | Trace amine-associated receptor 1 (Homo sapiens), Q96RJ0 | antagonist | inhibition, % at 3 µM | hit rate 1.5% among 360,000 | AID 624466, 2012;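 active = inhibition above a per-plate cutoff, the mean inhibition of test compounds on that plate plus 3 SD, cut at about 49% in these data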;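 note: 0% = DMSO plus EC80 beta-PEA response and 100% = DMSO alone without agonist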
Target sequence (Q96RJ0 whole entry, looked up): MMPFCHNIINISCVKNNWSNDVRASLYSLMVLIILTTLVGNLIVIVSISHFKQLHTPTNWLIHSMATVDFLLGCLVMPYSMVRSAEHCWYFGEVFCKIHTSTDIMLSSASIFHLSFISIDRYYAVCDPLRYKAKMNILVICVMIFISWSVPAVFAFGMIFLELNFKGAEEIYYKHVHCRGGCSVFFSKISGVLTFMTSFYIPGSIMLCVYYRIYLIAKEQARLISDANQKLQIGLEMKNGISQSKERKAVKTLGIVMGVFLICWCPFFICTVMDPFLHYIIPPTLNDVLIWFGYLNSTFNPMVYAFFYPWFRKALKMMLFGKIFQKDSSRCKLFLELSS
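Test system: CHO RD-HGA16 cells bearing hTAAR1 | Reagent: β-PEA, EC80 | Compound dosing: 3 µM, single point | Schedule: Dye loading 75 min at 37 °C, then 30 min room temperature | Signal: Calcium fluorescence with Fluo-8 | Evaluation: Percent inhibition of PEA-evoked calcium signal, max/basal emission ratio | Control set: DMSO-only wells and EC80 β-PEA-stimulated wells | Repeats: Singlicate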
OX1R antag-1 = OX1R (HCRTR1) antagonists, primary screen, fluorescence, CHO/OX1R cells, Fluo-8 calcium, orexin A; hit rate 0.43% among 330,000; AID 434989, 2010; Orexin/Hypocretin receptor type 1 (Homo sapiens), O43613; Fluo-8 calcium fluorescence; inhibition, % at 5 µM;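 active = inhibition above its plate's threshold, mean inhibition of all tested compounds on the plate plus 3 SD, cut at about 37% in these data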;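 note: 0% = orexin A challenge wells and 100% = SB-334867-A antagonist wells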
TAAR1 agonist = human TAAR1 agonists, primary screen, Fluo-8 calcium fluorescence, CHO RD-HGA16 cells | vehicle wells 0%, saturating PEA agonist 100% | activation, % at 3 µM | hit rate 0.99% among 360,000 | AID 624467, 2012;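 active = activation above the mean activation of all test compounds in the run plus 3 SD, cut at about 38% in these data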
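Test system: RD-HGA16 (CHO) cells co-expressing Gα16 and hTAAR1; dosing: one-point dosing at 3 µM (nominal); timing: 17-24 h seeding, 75 min 37 °C dye, 30 min RT; signal: kinetic Fluo-8 calcium fluorescence; read-out basis: % activation relative to PEA EC100 response; controls: DMSO and PEA EC100; replicates: n 1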
OX1R antag-2 = antagonists of human orexin 1 receptor (OX1R). AID 485270, 2010. Orexin/Hypocretin receptor type 1 (Homo sapiens), O43613. OX1R-expressing cells, FRET antagonist read-out. inhibition, % at 6.6 µM. hit rate 1.8% among 330,000; in the data active = inhibition mostly above about 38%, no sharp cut-off; inactive = mostly below about 40%;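 note: 0% = agonist challenge alone and 100% = reference antagonist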
GPR7 antag = GPR7 receptor antagonists, primary screen, cell-based, fluorescence, single concentration. hit rate 1.1% among 290,000. Neuropeptides B/W receptor type 1 (Homo sapiens), P48145. inhibition, % at 4.4 µM. AID 1861, 2009. GPR7-expressing cells, fluorescence antagonist assay; in the data active = inhibition above about 16%, passing the limit was not always enough;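 note: cells stimulated with the agonist NPW; 0% = agonist with vehicle and 100% = vehicle without agonist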
The depositor's hits bear a star; / = no result shown. Compounds with a hit are over-represented: about 4.5% of the library has one in this group of screens.

SMILES	CHO parental Ca	TAAR1 antag	OX1R antag-1	TAAR1 agonist	OX1R antag-2	GPR7 antag
COCC(C)NC(=O)c1nn(Cc2ccccc2)c(=O)c2ccccc12 (stereo not drawn)	-16	-6	-18	-3	74*	-11
O=C(Nc1ccc(Cl)c(Cl)c1)OCc1cccnc1	76*	4	40	14	75*	8
CCN1CCN(C2=C(NS(=O)(=O)c3ccc(C)cc3)C(=O)c3ccccc3C2=O)CC1	-11	-3	-8	0	61*	-5
Cc1ccc(/C(N)=N/OC(=O)c2ccc3ccccc3c2)cc1	-18	-18	-5	2	24	4
COc1ccccc1C(CC(=O)c1ccccc1)C(=O)c1ccccc1 (stereo not drawn)	/	73*	/	6	/	/
CCOC(=O)c1cnn(-c2ncnc3sc4c(c23)CCC4)c1N	-9	-2	-13	5	14	-1
COc1ccc2oc(C(=O)OCC(=O)Nc3ccc(C(=O)N(C)C)cc3)c(C)c2c1	-11	-9	0	-1	-8	-17
CCCn1c(SCCC(=O)O)nc2ccccc21	0	-9	-10	2	24	-13
N=c1c(C(=O)NC2CCCC2)cc2c(=O)n3ccccc3nc2n1CCCN1CCOCC1	-1	-3	-14	-1	45*	-2
O=C(/C=C/c1ccc(OCCCF)cc1)NCc1cccc(Cl)c1	2	-2	-6	3	26	-7
COc1ccc2c(c1)c1nnc(SCC(=O)NC3CC3)nc1n2C	-10	6	-11	-2	85*	-7
Cc1cccn2c(=O)c3cc(C(=O)NC4CCCC4)c(=N)n(CCc4ccccc4)c3nc12	-18	-6	-13	14	42	-8
Cc1ccc(CCNC(=O)Cn2ccc3cc(S(=O)(=O)N4CCCC4)ccc32)cc1	-19	3	22	1	56*	4
O=C(c1cc(COc2cccc(C(F)(F)F)c2)on1)N1CCC(Oc2cccnc2)CC1	39*	33	11	6	6	15
CS(=O)(=O)c1ccc(C(=O)OCC(=O)NC23CC4CC(CC(C4)C2)C3)cc1[N+](=O)[O-]	68*	21	42*	10	26	15
CCCCN(C(=O)CSc1nnc(-c2ccccc2)o1)c1c(N)n(CCC)c(=O)[nH]c1=O	-15	2	6	1	14	/
COC(=O)[C@]12C[C@H](CC(=O)NCCCN3CCCC3=O)C(=O)N(Cc3ccc4c(c3)OCO4)C1=C[C@H](COCc1ccccc1)O[C@@H]2C	/	-31	/	6	/	/
N#C/C=C/N1CCN(C(=O)c2ccco2)CC1	-6	-34	11	41*	-1	/
O=C(NCc1cccc(Cl)c1)c1ccc2ccccc2n1	-12	-23	-17	4	25	1
O=[N+]([O-])c1ccc(S(=O)(=O)NCCc2ccncc2)cc1	-4	15	-16	3	43*	-9
Cc1ccc(C(=O)CCC(=O)Nc2ccc(Cl)c(S(=O)(=O)Nc3cccc(Cl)c3)c2)cc1	-17	-9	-17	4	4	5
N#C/C(=C/c1ccncc1)c1nc2ccccc2s1	44*	-1	51*	4	15	1
CC1CCN(C(=O)COC(=O)c2cc3ccccc3oc2=O)CC1	-11	-14	-5	4	42*	/
O=C([C@@H]1CC=C[C@@H]2CCN(C3CC3)C(=O)[C@@H]21)N1CCN(c2ccccc2)CC1	-2	4	-3	19	17	/
O=C(O)c1cccc(NC(=S)NC(NC(=O)c2cccc([N+](=O)[O-])c2)C(Cl)(Cl)Cl)c1 (stereo not drawn)	-11	-35	-19	-2	20	-18
SMILES	CHO parental Ca	TAAR1 antag	OX1R antag-1	TAAR1 agonist	OX1R antag-2	GPR7 antag
CC(=O)N1CCc2cc(NC(=O)C3(C)CCN3Cc3ccccc3Cl)ccc21 (stereo not drawn)	/	-12	/	1	/	/
Cc1c(N=O)c(-c2ccccc2)n(O)[n+]1[O-]	/	-9	/	-1	/	/
Fc1ccc(Nc2nc(NCc3ccccc3)nc3ccsc23)cc1	/	20	/	11	/	/
O=C(N/N=C/c1cn(-c2ccccc2)nc1-c1cccs1)c1ccncc1	-14	50*	-11	12	50	-2
CCCn1nc(NS(=O)(=O)c2cccc3nonc23)c2cc3cccc(C)c3nc21	-23	-13	-2	1	52*	-4
COc1ccccc1Nc1ccc(NC(=O)c2cccc([N+](=O)[O-])c2C)cc1	-8	51*	-3	-1	7	7
CC1CCN(c2ccc3c(c2)S(=O)(=O)c2cccc(C(=O)O)c2C3=O)CC1	12	19	-2	6	8	/
O=C(NC1CCCCC1)c1cccc2c1C(=O)c1ccc(N3CCCC3)cc1S2(=O)=O	-6	59*	20	30	34	/
O=C(NCc1nc2ccccc2[nH]1)c1ccc(Cl)c(S(=O)(=O)N2CCCC2)c1	-35	16	-27	6	10	-11
O=C(Cn1c(C(=O)N2CCc3ccccc3C2)cc2sccc21)c1ccccc1	-19	/	-25	/	11	-2
C=CCN(CC=C)C[C@@H]1CSCCS(=O)(=O)N1	/	4	/	2	/	/

Source: PubChem
